Results on 13 molecules are retold here after ChEMBL document CHEMBL3792351, “Synthesis and anti-inflammatory activity evaluation of a novel series of 6-phenoxy-[1,2,4]triazolo[3,4-a]phthalazine-3-carboxamide derivatives” (Bioorg Med Chem Lett, 2016).

For orientation: inhibition in vivo means the relative decrease from the control value, in per cent.

Data set [1] relates to Mus musculus. Put plainly: Antiinflammatory activity in Kunming mouse assessed as inhibition of xylene-induced ear edema at 50 mg/kg, po administered 5 hrs before xylene challenge measured after 30 mins relative to vehicle treated control. In kind it is functional. The procedure, abridged:
(§1)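 Kunming mice (18-22 g), xylene ear edema; compound given orally at 1, 2, 3, 4, 5 or 6 h before xylene application. Inhibition (%) vs vehicle control group at the corresponding time; p<0.05 vs vehicle.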

Data set [2] deals with HeLa. Kind of data set: Cytotoxicity against human HeLa cells assessed as cell viability at 100 uM after 24 hrs by MTT assay. The data set is classed as cell-based. Summed up:
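HeLa cells treated with compounds at indicated concentrations for 24 h; viability by MTT. Mean ± standard deviation of three independent experiments.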
Background: Formazan colour is commonly taken as a measure of viable cells.

Data set [3] concerns HeLa. Put plainly: Inhibition of TNFalpha-induced NFkappaB (unknown origin) activation expressed in human HeLa cells at 100 uM pre-incubated for 8 hrs followed by stimulation with TNFalpha for 8 hrs by luciferase reporter assay. In kind it is cell-based. The procedure, abridged: (§2)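 HeLa cells transiently transfected 48 h with NF-κB-dependent luciferase reporter, pretreated 8 h with compounds (100 μM screen or indicated concentrations), then TNF-α (10 ng/ml) 8 h; luciferase activity read. Mean ± standard deviation, three independent experiments; compared with TNF-α-stimulated cells.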
On the technique in general: In a reporter assay the amount or activity of a reporter protein is the signal.

Data set [4] concerns Mus musculus. Put plainly: Antiinflammatory activity in Kunming mouse assessed as inhibition of xylene-induced ear edema at 50 mg/kg, po administered 4 hrs before xylene challenge measured after 30 mins relative to vehicle treated control. The data set is classed as functional. Summed up: as §1
The subject of data set [5] is Mus musculus. Put plainly: Antiinflammatory activity in Kunming mouse assessed as inhibition of xylene-induced ear edema at 50 mg/kg, po administered 3 hrs before xylene challenge measured after 30 mins relative to vehicle treated control. In kind it is functional. The procedure, abridged:
as §1

Data set [6] relates to HeLa. Put plainly: Inhibition of TNFalpha-induced NFkappaB (unknown origin) activation expressed in human HeLa cells pre-incubated for 8 hrs followed by stimulation with TNFalpha for 8 hrs by luciferase reporter assay. The data set is classed as cell-based. Summed up: as §2
For data set [7], the system named is Mus musculus. Put plainly: Antiinflammatory activity in Kunming mouse assessed as inhibition of xylene-induced ear edema at 50 mg/kg, po administered 6 hrs before xylene challenge measured after 30 mins relative to vehicle treated control. The data set is classed as functional. The procedure, abridged: as §1
Data set [8] deals with Mus musculus. Put plainly: Antiinflammatory activity in Kunming mouse assessed as inhibition of xylene-induced ear edema at 50 mg/kg, po administered 2 hrs before xylene challenge measured after 30 mins relative to vehicle treated control. In kind it is functional. The procedure, abridged: as §1
The subject of data set [9] is Mus musculus. Kind of data set: Antiinflammatory activity in Kunming mouse assessed as inhibition of xylene-induced ear edema at 50 mg/kg, ip administered 0.5 hrs before xylene challenge measured after 30 mins relative to vehicle treated control. In kind it is functional. Summed up: (§3)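 Xylene-induced ear edema, Kunming mice (18-22 g), 8 per group; drug-treated, indomethacin and normal control groups; single i.p. dose. Edema reported in mg (mean ± SEM), inhibition rate (%) vs DMSO vehicle group; p<0.05 vs vehicle.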

For data set [10], the system named is Mus musculus. Kind of data set: Antiinflammatory activity in Kunming mouse assessed as inhibition of xylene-induced ear edema at 50 mg/kg, po administered 1 hr before xylene challenge measured after 30 mins relative to vehicle treated control. The data set is classed as functional. Summed up: as §1
Data set [11] has as its system Mus musculus. Kind of data set: Antiinflammatory activity in Kunming mouse assessed as inhibition of xylene-induced ear edema at 100 mg/kg, ip administered 0.5 hrs before xylene challenge measured after 30 mins relative to vehicle treated control. The data set is classed as functional. Summed up:
as §3

For data set [12], the system named is Mus musculus. Kind of data set: Antiinflammatory activity in Kunming mouse assessed as inhibition of xylene-induced ear edema at 100 mg/kg, po administered 6 hrs before xylene challenge measured after 30 mins relative to vehicle treated control. In kind it is functional.
Data set [13] deals with Mus musculus. Put plainly: Antiinflammatory activity in Kunming mouse assessed as inhibition of xylene-induced ear edema at 100 mg/kg, po administered 2 hrs before xylene challenge measured after 30 mins relative to vehicle treated control. In kind it is functional.
The subject of data set [14] is Mus musculus. Kind of data set: Antiinflammatory activity in Kunming mouse assessed as inhibition of xylene-induced ear edema at 100 mg/kg, po administered 4 hrs before xylene challenge measured after 30 mins relative to vehicle treated control. In kind it is functional.
In data set [15] the test system is Mus musculus. Kind of data set: Antiinflammatory activity in Kunming mouse assessed as inhibition of xylene-induced ear edema at 100 mg/kg, po administered 5 hrs before xylene challenge measured after 30 mins relative to vehicle treated control. In kind it is functional.
For data set [16], the system named is Mus musculus. Put plainly: Antiinflammatory activity in Kunming mouse assessed as inhibition of xylene-induced ear edema at 100 mg/kg, po administered 3 hrs before xylene challenge measured after 30 mins relative to vehicle treated control. The data set is classed as functional.
Data set [17] deals with Mus musculus. Kind of data set: Antiinflammatory activity in Kunming mouse assessed as inhibition of xylene-induced ear edema at 100 mg/kg, po administered 1 hr before xylene challenge measured after 30 mins relative to vehicle treated control. In kind it is functional.

Calls of active or inactive are those of the source. The rule behind the calls is not given here.

On to `Cc1cccc(Oc2nn3c(C(N)=O)nnc3c3ccccc23)c1`, for which the inhibition in vivo at 50 mg/kg with Mus musculus [1] is 22.4%; in the data set with Mus musculus [4], 38.9%; in the data set on Mus musculus [5], 22.7%; in the data set on Mus musculus [7], 8.19%; in the data set with Mus musculus [8], 8.92%; in the data set on Mus musculus [9], 58.2%. Besides, the inhibition in vivo at 50 mg/kg in the data set with Mus musculus [10] stood at 5.63%. Further, the Activity entry in the data set with HeLa [2] was “Non-toxic”. The inhibition entry in the data set with HeLa [3] is “Active”. The inhibition entry in the data set on HeLa [6] is “Dose-dependent effect”.

In the case of `Cc1ccc(Oc2nn3c(C(N)=O)nnc3c3ccccc23)cc1`, the inhibition entry in the data set on HeLa [3] is “Active”.

Regarding `Cc1cccc2c3c(ccc12)C1=C(C(=O)C3=O)[C@@H](C)CO1`, the inhibition entry with HeLa [3] was “Active”.

`NC(=O)c1nnc2c3ccccc3c(Oc3cccc(Cl)c3)nn12`: the inhibition entry in the data set with HeLa [3] is “Active”.

In the case of `COc1ccc2c(c1)c(CC(=O)O)c(C)n2C(=O)c1ccc(Cl)cc1` [INDOMETHACIN], the inhibition in vivo at 100 mg/kg was determined as 59.2% with Mus musculus [11]; 29.6% with Mus musculus [12]; 22.5% with Mus musculus [13]; 63.4% in the data set with Mus musculus [14]; 53.5% in the data set with Mus musculus [15]; 27.7% in the data set with Mus musculus [16]. For the same molecule, the inhibition in vivo at 100 mg/kg in the data set on Mus musculus [17] came out at 19.1%.

Consider `NC(=O)c1nnc2c3ccccc3c(Oc3ccc(Br)cc3)nn12`, for which the inhibition result in the data set with HeLa [3] was “Active”.

On to `NC(=O)c1nnc2c3ccccc3c(Oc3ccc(Cl)cc3Cl)nn12`, for which the Activity result with HeLa [2] is reported as “Toxic”. In addition, the inhibition entry in the data set with HeLa [3] was “Active”. Further, in the data set on HeLa [6], the inhibition entry was “Dose-dependent effect”.

On to `Cc1ccccc1Oc1nn2c(C(N)=O)nnc2c2ccccc12`, for which the inhibition entry in the data set with HeLa [3] is “Active”.

`COc1ccc(Oc2nn3c(C(N)=O)nnc3c3ccccc23)cc1`: the inhibition result in the data set on HeLa [3] was “Active”.

As for `NC(=O)c1nnc2c3ccccc3c(Oc3cccc(F)c3)nn12`, the inhibition entry in the data set on HeLa [3] is “Active”.

On to `NC(=O)c1nnc2c3ccccc3c(Oc3ccccc3F)nn12`, for which the inhibition entry in the data set with HeLa [3] is “Active”.

`NC(=O)c1nnc2c3ccccc3c(Oc3ccc(F)cc3)nn12`: in the data set with HeLa [3], the inhibition result is “Active”.

`NC(=O)c1nnc2c3ccccc3c(Oc3ccc(Cl)cc3)nn12`: the inhibition result in the data set with HeLa [3] is “Active”.
